A value given as a limit tells only on which side of the number the result lay.

This passage reports IC50, Ratio IC50 and Activity results from ChEMBL document CHEMBL4229460, “Design and biological evaluation of novel hybrids of 1, 5-diarylpyrazole and Chrysin for selective COX-2 inhibition” (Bioorg Med Chem, 2018).

The subject of one assay is MCF7. As to the kind of experiment: Antiproliferative activity against human MCF7 cells after 48 hrs by MTT assay. Format: functional, cell-based. Particulars: MCF7, 48 h.
Another assay has as its system B16-F10. As to the kind of experiment: Antiproliferative activity against mouse B16F10 cells after 48 hrs by MTT assay. The assay is classed as functional, cell-based. Particulars: B16-F10, 48 h. In short, it runs like this:
(§1)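 Cells kept in DMEM with 10% FBS, penicillin/streptomycin, 37 °C, 5% CO₂. Seeded at 5 × 10⁴ cells/well and allowed to adhere 12 h. Exposed to 0, 0.1, 1, 10 and 100 μM (final) for 48 h. Viability read by MTT reduction at OD 570 nm with 630 nm reference. IC50 reported as mean ± SD of three independent experiments.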

The test system of another assay is A549. The experiment in a line: Antiproliferative activity against human A549 cells after 48 hrs by MTT assay. Format: functional, cell-based. To be noted: A549, 48 h. In short, it runs like this:
as §1
(Tetrazolium assays rely on reduction of a dye to a coloured formazan, in cell work by metabolically active cells.)

Assay [1] concerns the target Prostaglandin G/H synthase 1 (Homo sapiens, UniProt P23219). As to the kind of experiment: Inhibition of COX1 (unknown origin) using arachidonic acid as substrate pretreated for 10 mins followed by substrate addition and measured after 2 mins by ELISA. The assay is classed as ADME. A general note: ELISA stands for enzyme-linked immunosorbent assay.
The target in assay [2] is T1, Prostaglandin G/H synthase 2 (Homo sapiens, UniProt P35354).
T1 sequence (P35354 whole entry): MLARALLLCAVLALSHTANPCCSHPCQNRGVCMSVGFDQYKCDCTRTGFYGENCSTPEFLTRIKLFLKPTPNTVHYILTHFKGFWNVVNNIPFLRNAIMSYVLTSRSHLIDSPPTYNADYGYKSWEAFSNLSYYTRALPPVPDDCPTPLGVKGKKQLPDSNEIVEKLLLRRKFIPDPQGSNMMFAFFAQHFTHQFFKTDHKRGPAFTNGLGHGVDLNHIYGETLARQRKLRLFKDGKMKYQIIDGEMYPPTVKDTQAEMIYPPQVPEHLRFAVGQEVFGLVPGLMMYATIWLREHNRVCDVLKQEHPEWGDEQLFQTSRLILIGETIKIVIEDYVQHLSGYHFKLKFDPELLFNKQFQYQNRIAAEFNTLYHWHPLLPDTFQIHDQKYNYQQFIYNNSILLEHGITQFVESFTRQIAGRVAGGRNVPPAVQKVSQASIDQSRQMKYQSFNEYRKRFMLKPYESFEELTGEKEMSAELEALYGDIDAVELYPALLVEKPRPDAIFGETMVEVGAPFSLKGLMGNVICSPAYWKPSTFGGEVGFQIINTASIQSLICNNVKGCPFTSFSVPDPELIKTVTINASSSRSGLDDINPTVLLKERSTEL
As to the kind of experiment: Inhibition of COX2 (unknown origin) using arachidonic acid as substrate pretreated for 10 mins followed by substrate addition and measured after 2 mins by ELISA.

For another assay, the system named is HEK-293T. As to the kind of experiment: Cytotoxicity against human 293T cells after 48 hrs by MTT assay. The assay is classed as cell-based.
For the next assay, the species on record is Homo sapiens. The experiment in a line: Selectivity index, ratio of IC50 for COX1 (unknown origin) to ratio of IC50 for COX2 (unknown origin). The gist of the method: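 Enzyme ELISA kit: COX-1 or COX-2 preincubated with compound at 0, 1, 10 or 100 μM for 10 min at 37 °C in 0.1 M Tris-HCl pH 8.0, 5 mM EDTA, 2 mM phenol, 1 μM heme. Started with 100 μM arachidonic acid for 2 min at 37 °C, stopped with 1 M HCl. PGH₂ reduced by stannous chloride; PGF2α read by enzyme immunoassay at 450 nm. Index taken as the ratio of the COX IC50 values.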

Assay [3] concerns HeLa. The experiment in a line: Antiproliferative activity against human HeLa cells after 48 hrs by MTT assay. Format: functional, cell-based.
Assay [4] concerns HeLa. As to the kind of experiment: Disruption of mitochondrial membrane potential in human HeLa cells assessed as collapse of the mitochondrial membrane potential at 10 uM after 12 hrs by JC1 staining based flow cytometry (reference value: 0.768%). The assay is classed as functional. On the technique in general: Flow cytometry measures light scatter and fluorescence of single cells or particles in a stream.

For assay [5], the system named is HeLa. As to the kind of experiment: Disruption of mitochondrial membrane potential in human HeLa cells assessed as intact mitochondrial membrane at 10 uM after 12 hrs by JC1 staining based flow cytometry (reference value: 99.2%). Format: functional.

Sequence of Prostaglandin G/H synthase 1 (P23219 whole entry): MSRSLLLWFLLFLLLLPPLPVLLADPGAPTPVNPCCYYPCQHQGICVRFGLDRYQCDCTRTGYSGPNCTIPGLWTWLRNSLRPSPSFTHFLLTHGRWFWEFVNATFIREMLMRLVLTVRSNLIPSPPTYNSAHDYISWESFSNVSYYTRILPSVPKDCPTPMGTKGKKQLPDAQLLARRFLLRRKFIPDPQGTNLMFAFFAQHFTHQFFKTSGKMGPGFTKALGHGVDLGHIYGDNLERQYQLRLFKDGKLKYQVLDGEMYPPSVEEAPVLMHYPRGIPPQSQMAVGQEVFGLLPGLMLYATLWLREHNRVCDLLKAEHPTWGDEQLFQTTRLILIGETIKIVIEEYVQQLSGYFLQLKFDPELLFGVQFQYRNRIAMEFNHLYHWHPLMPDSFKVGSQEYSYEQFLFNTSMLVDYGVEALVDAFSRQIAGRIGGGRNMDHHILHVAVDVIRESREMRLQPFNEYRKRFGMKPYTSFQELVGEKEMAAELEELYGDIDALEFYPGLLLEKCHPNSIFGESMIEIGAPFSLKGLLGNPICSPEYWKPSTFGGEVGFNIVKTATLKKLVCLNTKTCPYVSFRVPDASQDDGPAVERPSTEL

Consider `COc1ccc(-c2cc(COC(=O)COc3cc(O)c4c(=O)cc(-c5ccccc5)oc4c3)nn2-c2ccc(Cl)cc2)cc1`, for which the IC50 (as a rule, the concentration at which inhibition is half-maximal) was more than 100 µM in the assay with MCF7; 12.4 µM in the assay on B16-F10; 12.7 µM in the assay on A549; 46.4 µM in [1]; 0.35 µM in assay [2]; 290 µM with HEK-293T. The IC50 in the assay on HeLa [3] was 5.65 µM. Besides, the Ratio IC50 in the assay listed under Homo sapiens came out at 132.
In the case of `O=C(COc1cc(O)c2c(=O)cc(-c3ccccc3)oc2c1)OCc1cc(-c2ccc(F)cc2)n(-c2ccccc2)n1`, the IC50 with MCF7 was 3.82 µM; with B16-F10, 6.24 µM; with A549, 12 µM; in assay [1] it was more than 50 µM; in assay [2] it was 2.54 µM; in the assay on HEK-293T, 187 µM. In the assay on HeLa [3], this compound gave an IC50 of more than 100 µM. For the same compound, the Ratio IC50 in the assay listed under Homo sapiens was more than 20.
Take `Cc1ccc(-n2nc(COC(=O)COc3cc(O)c4c(=O)cc(-c5ccccc5)oc4c3)cc2-c2ccc(F)cc2)cc1`: the IC50 was found to be 17.8 µM with MCF7; 65.8 µM in the assay with B16-F10; 4.62 µM in the assay on A549; 30.2 µM in assay [1]; 2.84 µM in assay [2]; 265 µM in the assay on HEK-293T. Moreover, the IC50 in the assay on HeLa [3] was more than 100 µM. Also, the Ratio IC50 in the assay listed under Homo sapiens was determined as 10.6.
As to `Cc1ccc(-n2nc(COC(=O)COc3cc(O)c4c(=O)cc(-c5ccccc5)oc4c3)cc2-c2ccc(Cl)c(Cl)c2)cc1`, the half-maximal inhibitory concentration (IC50) was 22.2 µM in the assay with MCF7; 7.61 µM in the assay on B16-F10; more than 100 µM in the assay on A549; 27.9 µM in assay [1]; 5.02 µM in assay [2]; 273 µM with HEK-293T. In the assay on HeLa [3], this compound gave an IC50 of 6.06 µM. In addition, in the assay filed under Homo sapiens, the Ratio IC50 came out at 5.56.
Take `O=C(COc1cc(O)c2c(=O)cc(-c3ccccc3)oc2c1)OCc1cc(-c2ccc(Br)cc2)n(-c2ccccc2)n1`: the IC50 with MCF7 is 8.48 µM; in the assay on B16-F10, more than 100 µM; with A549 it was 3.58 µM; in [1], 43.2 µM; in assay [2], 2.12 µM; with HEK-293T it was 316 µM. The IC50 with HeLa [3] was found to be 6.67 µM. Moreover, the Ratio IC50 in the assay filed under Homo sapiens was 20.4.
For the compound `COc1ccc(-c2cc(COC(=O)COc3cc(O)c4c(=O)cc(-c5ccccc5)oc4c3)nn2-c2ccccc2)cc1`, the IC50 in the assay on MCF7 came to 7.1 µM; in the assay on B16-F10 it was 1.76 µM; with A549, 10.6 µM; in [1] it was 41.3 µM; in assay [2], 0.54 µM; with HEK-293T, 257 µM. This compound also displayed an IC50 in the assay with HeLa [3] of 2.72 µM. The Ratio IC50 in the assay filed under Homo sapiens was 75.9.
Take `N#CC(C#N)=NNc1cccc(Cl)c1` [CARBONYL CYANIDE M-CHLOROPHENYLHYDRAZONE]: the Activity in the assay on HeLa [4] worked out at 40.5%; with HeLa [5], 59.5%.
On to `COc1cccc(-c2cc(COC(=O)COc3cc(O)c4c(=O)cc(-c5ccccc5)oc4c3)nn2-c2ccccc2)c1`, for which the IC50 came to 5.12 µM with MCF7; 6.92 µM in the assay with B16-F10; 13.6 µM with A549; 25.5 µM in assay [1]; 1.21 µM in [2]; 317 µM in the assay on HEK-293T. In addition, in the assay with HeLa [3], the IC50 was 13.6 µM. Also, the Ratio IC50 in the assay filed under Homo sapiens amounted to 21.
As for `O=C(COc1cc(O)c2c(=O)cc(-c3ccccc3)oc2c1)OCc1cc(-c2ccc(Cl)cc2)n(-c2ccccc2)n1`, the IC50 is 47 µM in the assay on MCF7; 15.6 µM in the assay with B16-F10; more than 100 µM in the assay on A549; more than 50 µM in assay [1]; 1.41 µM in [2]; 227 µM in the assay on HEK-293T. Also, in the assay with HeLa [3], inhibition was half-maximal at 1.65 µM (IC50). Also, the Ratio IC50 in the assay listed under Homo sapiens was more than 35.
Regarding `Cc1ccc(-n2nc(COC(=O)COc3cc(O)c4c(=O)cc(-c5ccccc5)oc4c3)cc2-c2ccc([N+](=O)[O-])cc2)cc1`, the IC50 with MCF7 turned out to be 15.8 µM; with B16-F10, 2.71 µM; in the assay with A549, 5.88 µM; in assay [1] it was 44.8 µM; in assay [2] it was 1.39 µM; in the assay on HEK-293T, 216 µM. This compound had an IC50 with HeLa [3] of 18.4 µM. Further, the Ratio IC50 in the assay listed under Homo sapiens amounted to 32.1.
Take `Cc1ccc(-c2cc(COC(=O)COc3cc(O)c4c(=O)cc(-c5ccccc5)oc4c3)nn2-c2ccc(C)cc2)cc1`: the 50% inhibitory concentration (IC50) in the assay with MCF7 came out at 3.23 µM; in the assay on B16-F10, 3.51 µM; in the assay with A549, 2.87 µM; in [1], 41.2 µM; in assay [2] it was 0.42 µM; in the assay with HEK-293T, 197 µM. Further, in the assay with HeLa [3], the IC50 was found to be 2.87 µM. Also, the Ratio IC50 in the assay listed under Homo sapiens was 96.
As to `Cc1ccc(-n2nc(COC(=O)COc3cc(O)c4c(=O)cc(-c5ccccc5)oc4c3)cc2-c2cccc(C)c2)cc1`, the IC50 with MCF7 worked out at 3.25 µM; with B16-F10, 4.33 µM; in the assay with A549, 11.6 µM; in assay [1] it was 32.2 µM; in assay [2], 1.19 µM; in the assay on HEK-293T, 398 µM. This compound also gave a half-maximal inhibitory concentration (IC50) in the assay with HeLa [3] of 1.31 µM. Further, the Ratio IC50 in the assay filed under Homo sapiens stood at 27.
